Source: ChEMBL document CHEMBL1156469 (2007)
Active and inactive are the calls of the source. The rule behind the calls is not given here.

Tested on: Rattus norvegicus
Test: Antiapoptotic activity against osteoblasts in ovariectomized Wistar rat at 0.1 mg/kg after 10 weeks
Assay type: functional, organism-based
Set-up: dose 0.1 mg/kg
Outline: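 After 10 weeks, lumbar vertebrae were removed. Apoptotic osteoblasts were detected by TUNEL staining (Klenow FragEL) in undecalcified, plastic-embedded sections. Values are means ± S.D.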

C[C@]12CC[C@@H]3c4ccc(O)cc4CC[C@H]3[C@@H]1CC[C@@H]2O
Activity: Active
